Measurements reported in PMC4857052 (Molecular pharmacology, 2012).

Assays:
TbU1 = conditions: procyclic forms (PCF), NE = no effect on uptake at concentration indicated, ref De Koning and Jarvis (1998), Papageorgiou et al. (2005), Gudin et al. (2006), cited from earlier work; for Ki: read-out: Ki, U1
[1] = system: T. b. brucei bloodstream forms strain 427 WT; assay: Alamar blue drug sensitivity assay, wild-type; assay type: cell-based, Trypanosoma brucei brucei; conditions: for effect on bloodstream trypanosomes (in words): Alamar blue viability assay; for EC50: Trypanosoma brucei, read-out: EC50, WT, Mean, Alamar blue assay, wild-type sensitive control strain
How it was run: (§1)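 Bloodstream-form T. b. brucei s427 grown in HMI-9 with 10% FBS at 37°C under 5% CO2. Resistant lines were made by months of stepwise-increasing exposure to the analog, then cloned by limiting dilution. Viability was read by resazurin (Alamar blue) reduction. Thymidine rescue was tested by adding 100 μM thymidine.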

TbU3 uracil transporter = assay: [3H]-uracil transport in bloodstream forms; assay type: cell-based, Trypanosoma brucei brucei; conditions: read-out: Km, U3; bloodstream forms (BSF); Km of the permeant itself
TbU3 = assay: [3H]-2′deoxyuridine transport in bloodstream forms; assay type: cell-based, Trypanosoma brucei brucei
[2] = system: s427WT T. b. brucei bloodstream forms; assay: Kinetic parameters of pyrimidine transport in wild-type bloodstream forms; assay type: cell-based, Trypanosoma brucei brucei; conditions: [3H]-permeant; strain s427WT
How it was run: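 Log-phase cells were washed into HEPES/bicarbonate glucose buffer (pH 7.3) at 1 × 10^8/ml and mixed with an equal volume of [3H]-permeant, with or without unlabeled competitor, at ambient temperature. Uptake was stopped with ice-cold buffer containing saturating unlabeled permeant, then cells were spun through oil. Counts were corrected for nonspecific binding and Km, Vmax and Ki obtained by curve fitting. Runs were in triplicate. Thymidine: 10 μM label, 15 min. Orotic acid: 10 min.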

[3] = system: T. b. brucei bloodstream forms; assay: Uptake of other radiolabeled pyrimidines by wild-type bloodstream forms; assay type: cell-based, Trypanosoma brucei brucei; conditions: over 15 min; 2.5 μM [3H]-2′-deoxycytidine, 0.25 μM [3H]-cytosine, 1 μM [3H]-thymine
5FURes T. b. brucei = assay: Alamar blue drug sensitivity assay, 5FURes; assay type: cell-based, Trypanosoma brucei brucei; conditions: for EC50: Trypanosoma brucei, read-out: EC50, 5FURes, Mean; for RF, 5FURes: resistance factor: IC50(resistant clone)/IC50(WT)
How it was run: as §1

5FOARes T. b. brucei = assay: Alamar blue drug sensitivity assay, 5FOARes; assay type: cell-based, Trypanosoma brucei brucei; conditions: for EC50: Trypanosoma brucei, read-out: EC50, 5FOARes, Mean; for RF, 5FOARes: resistance factor: IC50(resistant clone)/IC50(WT)
How it was run: as §1

5F-2′dURes T. b. brucei = assay: Alamar blue drug sensitivity assay, 5F-2′dURes; assay type: cell-based, Trypanosoma brucei brucei; conditions: for EC50: Trypanosoma brucei, read-out: EC50, 5F-2′dURes, Mean; for RF, 5F-2′dURes: resistance factor: IC50(resistant clone)/IC50(WT)
How it was run: as §1

[4] = system: TbT1 (P1-type nucleoside transporter); assay: [3H]-thymidine transport in bloodstream forms; assay type: cell-based, Trypanosoma brucei brucei; conditions: bloodstream forms
5-FURes T. b. brucei = assay: Pyrimidine transport in 5-FURes bloodstream forms; assay type: cell-based, Trypanosoma brucei brucei

Cn1ccc(=O)[nH]c1=O [1-Methyluracil]
Ki, U1 (TbU1): NE, 10000

Sc1ncccn1 [2-Mercaptopyrimidine]
Ki, U1 (TbU1): NE, 500

O=c1nccc[nH]1 [2-Pyrimidone]
Ki (TbU1): 5400 ± 1300 µM

O=c1cc[nH]c(=S)[nH]1 [2-Thiouracil]
Ki (TbU1): 640 ± 110 µM

O=c1ccn([C@@H]2O[C@H](CO)[C@@H](O)[C@H]2O)c(=S)[nH]1 [2-thiouridine]
effect on bloodstream trypanosomes (in words) [1]: no effect up to at least 1 mM

O=c1ccn([C@H]2CC[C@@H](CO)O2)c(=O)[nH]1 [2’,3′-dideoxyuridine, 2′,3′-dideoxyuridine]
effect on bloodstream trypanosomes (in words) [1]: no effect up to at least 1 mM

O=c1ccn([C@H]2C[C@H](O)[C@@H](CO)O2)c(=O)[nH]1 [2’Deoxyuridine, 2′-deoxyuridine]
Km (TbU3 uracil transporter): 810 ± 130 µM | rate of [3H]-2′deoxyuridine uptake (TbU3; 0.5 μM [3H]-2′deoxyuridine): 0.00045 pmol (10^7 cells)^−1s^−1 | rate of [3H]-2′deoxyuridine transport (TbU3; 5 μM [3H]-2′deoxyuridine, linear over 4 min): 0.0051 ± 0.0003 pmol/10^7 cells/s | inhibition of [3H]-2′deoxyuridine transport by unlabeled 2′-deoxyuridine (TbU3; 5 μM label, 2.5 mM unlabeled): 76% | Km [2]: 810 ± 310 µM | Vmax [2]: 1.3 ± 0.7 pmol (10^7 cells)^−1s^−1

Nc1ccn([C@H]2C[C@H](O)[C@@H](CO)O2)c(=O)n1 [2′-deoxycytidine]
accumulation of radiolabeled permeant (in words) [3]: just detectable accumulation

O=C1C=CNC(=O)C1 [3-Deazauracil]
Ki (TbU1): > 2500 µM

Cn1c(=O)cc[nH]c1=O [3-Methyluracil]
Ki (TbU1): 1620 ± 350 µM

Cc1cn([C@H]2CC[C@@H](CO)O2)c(=O)[nH]c1=O [3′-deoxythymidine]
effect on bloodstream trypanosomes (in words) [1]: no effect up to at least 1 mM

O=c1ccn([C@@H]2O[C@H](CO)C[C@H]2O)c(=O)[nH]1 [3′-deoxyuridine]
effect on bloodstream trypanosomes (in words) [1]: no effect up to at least 1 mM

O=c1ccnc[nH]1 [4(3H)Pyrimidone]
Ki (TbU1): 1670 ± 180 µM

O=c1[nH]ccc(=S)[nH]1 [4-Thiouracil]
Ki (TbU1): 22 ± 7 µM

O=c1[nH]c(=S)ccn1[C@@H]1O[C@H](CO)[C@@H](O)[C@H]1O [4-thiouridine]
effect on bloodstream trypanosomes (in words) [1]: no effect up to at least 1 mM

O=C1CCNC(=O)N1 [5,6-Dihydrouracil]
Ki (TbU1): 830 ± 200 µM

O=c1[nH]cc(Cl)c(=O)[nH]1 [5-Chlorouracil]
Ki (TbU1): 900 ± 140 µM

O=C(O)c1[nH]c(=O)[nH]c(=O)c1F [5-Fluoroorotic acid, 5-fluoroorotic acid]
EC50 [1]: 14.1 µM | EC50 (5FURes T. b. brucei): 98 µM | RF, 5FURes (5FURes T. b. brucei): 6.9 | EC50 (5FOARes T. b. brucei): 1180 µM | RF, 5FOARes (5FOARes T. b. brucei): 83 | EC50 (5F-2′dURes T. b. brucei): 13.3 µM | RF, 5F-2′dURes (5F-2′dURes T. b. brucei): 0.94

O=c1[nH]cc(F)c(=O)[nH]1 [5-Fluorouracil, 5-fluorouracil]
effect on [3H]-thymidine transport (in words) [4]: little or no effect | reduction of [3H]-5-FU transport in 5-FURes relative to wild-type (5-FURes T. b. brucei; 0.5 μM [3H]-5-FU, n = 3): 76% ± 6 | Km (5-FURes T. b. brucei; [3H]-permeant, strain 5-FURes): 2.3 ± 0.4 µM | Km [2]: 2.5 ± 0.01 µM | Vmax [2]: 0.27 ± 0.02 pmol (10^7 cells)^−1s^−1 | EC50 [1]: 35.9 µM | EC50 (5FURes T. b. brucei): 4710 µM | RF, 5FURes (5FURes T. b. brucei): 131 | EC50 (5FOARes T. b. brucei): 448 µM | RF, 5FOARes (5FOARes T. b. brucei): 13 | EC50 (5F-2′dURes T. b. brucei): 76.1 µM | RF, 5F-2′dURes (5F-2′dURes T. b. brucei): 2.1 | Ki (TbU1): 3 ± 0.8 µM

O=c1[nH]cc([N+](=O)[O-])c(=O)[nH]1 [5-Nitrouracil]
Ki, U1 (TbU1): NE, 1000
